Results published in ChEMBL document CHEMBL1151473, “Posaconazole activity against Candida glabrata after exposure to caspofungin or amphotericin B” (2008).
In brackets after ≈: the same amount, converted by molar mass. Activity calls are given as the source filed them. The calls are words filed in the database; no cut-off is given here.

Tests used:
Candida parapsilosis = test: Antifungal activity against Candida parapsilosis ATCC 22019 after 48 hrs by broth microdilution method; type: functional; details: Lodderomyces parapsilosis, ATCC 22019, 48 h
Summary of the method: (§1)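 CLSI broth microdilution with final drug concentrations […], incubated at 35°C and read spectrophotometrically at 490 nm at 24 and 48 h. MIC is the first concentration giving 50% turbidity reduction versus control, or 90% for amphotericin B. Run in quintuplicate.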

Nakaseomyces glabratus [1] = test: Antifungal activity against Candida glabrata isolate 4198 after 48 hrs by broth microdilution method; type: functional; summary of the method: as §1
Nakaseomyces glabratus [2] = test: Antifungal activity against Candida glabrata isolate 4205 after 48 hrs by broth microdilution method; type: functional; details: isolate 4205, 48 h; summary of the method: as §1
Nakaseomyces glabratus [3] = test: Antifungal activity against Candida glabrata isolate 4293 after 48 hrs by broth microdilution method; type: functional; summary of the method: as §1
Nakaseomyces glabratus [4] = test: Antifungal activity against Candida glabrata isolate 4370 after 48 hrs by broth microdilution method; type: functional; summary of the method: as §1
Nakaseomyces glabratus [5] = test: Antifungal activity against Candida glabrata isolate 4293 pretreated overnight with 0.5 times of amphotericin B MIC measured after 48 hrs by broth microdilution method; type: functional
Nakaseomyces glabratus [6] = test: Antifungal activity against Candida glabrata isolate 4293 pretreated overnight with 0.5 times of caspofungin MIC measured after 48 hrs by broth microdilution method; type: functional
Nakaseomyces glabratus [7] = test: Antifungal activity against Candida glabrata isolate 4370 pretreated overnight with 0.5 times of amphotericin B MIC measured after 48 hrs by broth microdilution method; type: functional
Nakaseomyces glabratus [8] = test: Antifungal activity against Candida glabrata isolate 4370 pretreated overnight with 0.5 times of caspofungin MIC measured after 48 hrs by broth microdilution method; type: functional
Nakaseomyces glabratus [9] = test: Antifungal activity against Candida glabrata isolate 4293 assessed as viable yeast cells pretreated overnight with 0.015 ug/ml caspofungin measured at 0.5 ug/ml after 48 hrs; type: functional
Nakaseomyces glabratus [10] = test: Antifungal activity against Candida glabrata isolate 4293 assessed as viable yeast cells pretreated overnight with 0.25 ug/ml caspofungin measured at 0.5 ug/ml after 48 hrs; type: functional
Nakaseomyces glabratus [11] = test: Antifungal activity against Candida glabrata isolate 4293 assessed as viable yeast cells pretreated overnight with 0.015 ug/ml caspofungin measured at 4 ug/ml measured after 48 hrs; type: functional
Nakaseomyces glabratus [12] = test: Antifungal activity against Candida glabrata isolate 4293 assessed as viable yeast cells pretreated overnight with 0.25 ug/ml caspofungin measured at 4 ug/ml measured after 48 hrs; type: functional
Nakaseomyces glabratus [13] = test: Antifungal activity against Candida glabrata isolate 4293 at 5 ug/disk after 24 hrs by halo assay; type: functional; details: isolate 4293, 24 h, read-out: IZ
Summary of the method: (§2)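 Exposed or unexposed C. glabrata 4293 cells (1 x 10^6 CFU/ml) plated on Mueller-Hinton agar with methylene blue. 6-mm disks loaded with 20 µl posaconazole at 5 or 15 µg. Incubated at 35°C; inhibition zone diameters measured at 24 and 48 h; quintuplicate.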

Nakaseomyces glabratus [14] = test: Antifungal activity against Candida glabrata isolate 4293 at 15 ug/disk after 24 hrs by halo assay; type: functional; details: isolate 4293, 24 h, read-out: IZ; summary of the method: as §2
Nakaseomyces glabratus [15] = test: Antifungal activity against Candida glabrata isolate 4293 pretreated overnight with 0.5 times of caspofungin MIC measured at 5 ug/disk after 24 hrs by halo assay; type: functional; details: read-out: IZ; summary of the method: as §2
Nakaseomyces glabratus [16] = test: Antifungal activity against Candida glabrata isolate 4293 pretreated overnight with 0.5 times of caspofungin MIC measured at 15 ug/disk after 24 hrs by halo assay; type: functional; details: read-out: IZ; summary of the method: as §2
Nakaseomyces glabratus [17] = test: Antifungal activity against Candida glabrata isolate 4198 pretreated overnight with 0.5 times of amphotericin B MIC measured after 48 hrs by broth microdilution method; type: functional
Nakaseomyces glabratus [18] = test: Antifungal activity against Candida glabrata isolate 4198 pretreated overnight with 0.5 times of caspofungin MIC measured after 48 hrs by broth microdilution method; type: functional
Nakaseomyces glabratus [19] = test: Antifungal activity against Candida glabrata isolate 4205 pretreated overnight with 0.5 times of amphotericin B MIC measured after 48 hrs by broth microdilution method; type: functional
Nakaseomyces glabratus [20] = test: Antifungal activity against Candida glabrata isolate 4205 pretreated overnight with 0.5 times of caspofungin MIC measured after 48 hrs by broth microdilution method; type: functional
Nakaseomyces glabratus [21] = test: Antifungal activity against Candida glabrata isolate 4293 pretreated overnight with 0.125 times of caspofungin MIC measured at 5 ug/disk after 24 hrs by halo assay; type: functional; details: read-out: IZ; summary of the method: as §2
Nakaseomyces glabratus [22] = test: Antifungal activity against Candida glabrata isolate 4293 pretreated overnight with 0.125 times of caspofungin MIC measured at 15 ug/disk after 24 hrs by halo assay; type: functional; details: read-out: IZ; summary of the method: as §2
Nakaseomyces glabratus [23] = test: Antifungal activity against Candida glabrata isolate 4293 pretreated overnight with 0.5 times of amphotericin B MIC measured at 5 ug/disk after 24 hrs by halo assay; type: functional; details: read-out: IZ; summary of the method: as §2
Nakaseomyces glabratus [24] = test: Antifungal activity against Candida glabrata isolate 4293 pretreated overnight with 0.5 times of amphotericin B MIC measured at 15 ug/disk after 24 hrs by halo assay; type: functional; details: read-out: IZ; summary of the method: as §2
Nakaseomyces glabratus [25] = test: Antifungal activity against Candida glabrata isolate 4293 pretreated overnight with 0.125 times of amphotericin B MIC measured at 5 ug/disk after 24 hrs by halo assay; type: functional; details: read-out: IZ; summary of the method: as §2
Nakaseomyces glabratus [26] = test: Antifungal activity against Candida glabrata isolate 4293 pretreated overnight with 0.125 times of amphotericin B MIC measured at 15 ug/disk after 24 hrs by halo assay; type: functional; details: read-out: IZ; summary of the method: as §2
Nakaseomyces glabratus [27] = test: (§3) Antifungal activity against 2.44 x 10^8 CFU Candida glabrata isolate 4293 infected in CD1 mouse assessed as reduction in colony forming units treated with a therapeutic regimen of sterile saline solution from day 1 to day 2 followed by 15 mg/kg/day drug administration via oral gavage from day 3 to day 6 post […] challenge measured on day 7 postinfection relative to control; type: functional, organism-based
Summary of the method: (§4)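 CD1 male mice, 25 g, made neutropenic with intraperitoneal cyclophosphamide at 200 mg/kg/day on days −4, +1 and +4. Infected intravenously with C. glabrata 4293 in 0.2 ml. Therapy starts 24 h postchallenge: sterile saline placebo, then once-daily oral gavage in 0.2 ml. Kidney pairs homogenized and plated on Sabouraud dextrose agar for CFU; seven to eight animals per group; medians reported.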

Nakaseomyces glabratus [28] = test: as §3, with “1.04” for “2.44”, “30” for “15”; type: functional, organism-based; summary of the method: as §4

## OC(Cn1cncn1)(Cn1cncn1)c1ccc(F)cc1F [FLUCONAZOLE]
Candida parapsilosis
  MIC: 4 µg/mL (≈ 13.1 µM)
Nakaseomyces glabratus [1]
  MIC: > 64 µg/mL
Nakaseomyces glabratus [2]
  MIC: 1 µg/mL (≈ 3.27 µM)
Nakaseomyces glabratus [3]
  MIC: 32 µg/mL (≈ 104 µM)
Nakaseomyces glabratus [4]
  MIC: 16 µg/mL (≈ 52.2 µM)

## CC[C@@H]([C@H](C)O)n1ncn(-c2ccc(N3CCN(c4ccc(OC[C@@H]5CO[C@@](Cn6cncn6)(c6ccc(F)cc6F)C5)cc4)CC3)cc2)c1=O [POSACONAZOLE]
Nakaseomyces glabratus [5]
  MIC: 0.25 µg/mL (≈ 0.357 µM)
Nakaseomyces glabratus [6]
  MIC: 0.125 µg/mL (≈ 0.178 µM)
Nakaseomyces glabratus [7]
  MIC: 0.06 µg/mL (≈ 0.0856 µM)
Nakaseomyces glabratus [8]
  MIC: 0.125 µg/mL (≈ 0.178 µM)
Nakaseomyces glabratus [9]
  Activity: 6.2%
Nakaseomyces glabratus [10]
  Activity: 6.2%
Nakaseomyces glabratus [11]
  Activity: 0.01%
Nakaseomyces glabratus [12]
  Activity: 0.01%
Nakaseomyces glabratus [13]
  zone of inhibition at 5 µg/disc: 29 mm
Nakaseomyces glabratus [14]
  zone of inhibition at 15 µg/disc: 30 mm
Nakaseomyces glabratus [15]
  zone of inhibition at 5 µg/disc: 26.8 mm
Nakaseomyces glabratus [16]
  zone of inhibition at 15 µg/disc: 29 mm
Nakaseomyces glabratus [17]
  MIC: 0.5 µg/mL (≈ 0.713 µM)
Candida parapsilosis
  MIC: ≤ 0.03 µg/mL
Nakaseomyces glabratus [1]
  MIC: 0.5 µg/mL (≈ 0.713 µM)
Nakaseomyces glabratus [2]
  MIC: ≤ 0.03 µg/mL
Nakaseomyces glabratus [3]
  MIC: 0.25 µg/mL (≈ 0.357 µM)
Nakaseomyces glabratus [4]
  MIC: 0.06 µg/mL (≈ 0.0856 µM)
Nakaseomyces glabratus [18]
  MIC: 1 µg/mL (≈ 1.43 µM)
Nakaseomyces glabratus [19]
  MIC: ≤ 0.03 µg/mL
Nakaseomyces glabratus [20]
  MIC: 0.06 µg/mL (≈ 0.0856 µM)
Nakaseomyces glabratus [21]
  zone of inhibition at 5 µg/disc: 28 mm
Nakaseomyces glabratus [22]
  zone of inhibition at 15 µg/disc: 29.6 mm
Nakaseomyces glabratus [23]
  zone of inhibition at 5 µg/disc: 28.4 mm
Nakaseomyces glabratus [24]
  zone of inhibition at 15 µg/disc: 29.8 mm
Nakaseomyces glabratus [25]
  zone of inhibition at 5 µg/disc: 27 mm
Nakaseomyces glabratus [26]
  zone of inhibition at 15 µg/disc: 30 mm
Nakaseomyces glabratus [27]
  Activity: Active
Nakaseomyces glabratus [28]
  Activity: Active
